The results in this text go back to ChEMBL document CHEMBL4004787, “Polyoxygenated Cyclohexenes and Other Constituents of Cleistochlamys kirkii Leaves” (J Nat Prod, 2017).

The test system of one series is Krebs2. Nature of the series: Inhibition of cap/HCV-mediated translation in mouse Krebs2 cell free extract expressing FF/HCV/IRES-Ren mRNA reporter transcript assessed as reduction in luciferase production at 20 uM after 60 mins. Format: functional. The procedure, abridged: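 Krebs-2 in vitro translation extracts programmed with bicistronic firefly-HCV IRES-Renilla luciferase mRNA. Compounds at 10 mM DMSO stock, diluted to 200 μM in water before addition. Reactions incubated 60 min at 30 °C, then both luciferase activities read. Firefly signal reports cap-dependent translation; Renilla signal reports HCV IRES translation.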

Series [1] in a line: Growth inhibition of HEK293 cells at 20 uM after 72 hrs by PrestoBlue staining based fluorescence assay relative to control. It counts as cell-based. The note with it: human, read-out: GI.
Series [2] can be described thus: Selectivity index, ratio of growth inhibitory effect against HEK293 cells at 20 uM to IC50 for chloroquine-sensitive Plasmodium falciparum 3D7 infected in human RBC. It counts as toxicity, cell-based. The note with it: HEK293 cells versus Plasmodium falciparum 3D7 in human RBC, read-out: Selectivity Index.
Series [3] has as its system Plasmodium falciparum. As to the kind of experiment: Antimalarial activity against chloroquine-sensitive Plasmodium falciparum 3D7 infected in human RBC after 72 hrs by DAPI staining based confocal microscopic method. As to conditions: 3D7, 72 h. It counts as functional. In outline:
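Triplicate runs, n = 3. Percent inhibition plotted against log dose, and IC50 fitted by nonlinear regression with variable slope. An initial single-point screen was run at 20 μM final concentration.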

For series [4], the system named is Plasmodium falciparum. As to the kind of experiment: Antimalarial activity against chloroquine-resistant Plasmodium falciparum Dd2 infected in human RBC after 72 hrs by DAPI staining based confocal microscopic method. Format: functional. The note with it: Dd2, 72 h. In outline: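 Triplicate runs, n = 3. Percent inhibition plotted against log dose, and IC50 fitted by nonlinear regression with variable slope. […] An initial single-point screen was run at 20 μM final concentration.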

Series [5] is described as follows: Selectivity index, ratio of IC50 for HEK293 cells to IC50 for chloroquine-sensitive Plasmodium falciparum 3D7 infected in human RBC. It counts as toxicity. As to conditions: HEK293 cells versus Plasmodium falciparum 3D7 in human RBC, read-out: Ratio IC50. The procedure, abridged: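 Selectivity index computed as the HEK293 IC50 divided by the P. falciparum 3D7 IC50, compared against puromycin as a nonselective standard.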

The subject of series [6] is Plasmodium falciparum. As to the kind of experiment: Growth inhibition of chloroquine-sensitive Plasmodium falciparum 3D7 infected in human RBC at 40 uM after 72 hrs by DAPI staining based confocal microscopic method relative to control. The note with it: 3D7, 72 h, read-out: GI. Format: functional.
The subject of the next series is MDA-MB-231. Nature of the series: Growth inhibition of human MDA-MB-231 cells after 72 hrs by alamar blue assay. It counts as functional, cell-based. As to conditions: MDA-MB-231, 72 h. The procedure, abridged: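 MDA-MB-231 cells grown in DMEM with 10% FBS, 2 mM L-glutamine, penicillin and streptomycin at 37 °C, 5% CO2. Seeded at 10 000 cells/well, preincubated 24 h, then exposed to 100−0.1 μg/mL for 72 h; vehicle 0.1% or 1.0% DMSO. Alamar Blue read by absorbance at 570 nm (600 nm reference). Six replicates, expressed as % of vehicle control.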

For the next series, the system named is HEK293. Nature of the series: Growth inhibition of HEK293 cells after 72 hrs by PrestoBlue staining based fluorescence assay. Format: cell-based. As to conditions: Homo sapiens, HEK293, 72 h. The procedure, abridged:
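HEK293 cytotoxicity IC50s: percent inhibition plotted against log dose and fitted by nonlinear regression (variable slope). Experiments run in triplicate (n = 3).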

In series [7] the test system is Plasmodium falciparum. Nature of the series: Growth inhibition of chloroquine-sensitive Plasmodium falciparum 3D7 infected in human RBC at 20 uM after 72 hrs by DAPI staining based confocal microscopic method relative to control. It counts as functional. The note with it: 3D7, 72 h, read-out: GI.
The subject of series [8] is Plasmodium falciparum. Nature of the series: Growth inhibition of chloroquine-resistant Plasmodium falciparum Dd2 infected in human RBC at 40 uM after 72 hrs by DAPI staining based confocal microscopic method relative to control. It counts as functional. As to conditions: Dd2, 72 h, read-out: GI. The procedure, abridged: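 Percentage growth inhibition was read at 40 μM, a single concentration. The value is the mean of at least two independent measurements.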

The nature of series [9]: Growth inhibition of HEK293 cells at 40 uM after 72 hrs by PrestoBlue staining based fluorescence assay relative to control. It counts as cell-based. As to conditions: human, read-out: GI.

Calls of active or inactive are those of the source. The rule behind the calls is not given here.

Consider `CC(=O)OC[C@]1(O)[C@H](OC(=O)c2ccccc2)C=C[C@@H](OC(C)=O)[C@@H]1O`, for which the inhibition entry in the series on Krebs2 was “inactive”.

Consider `C[C@H]1[C@@H](O)O[C@@H]2O[C@@]3(C)CC[C@H]4[C@H](C)CC[C@@H]1[C@@]24OO3` [ARTENIMOL], for which, in [1], the inhibition at 72 h, 20 µM was determined as 50%. In addition, in series [2], the selectivity ratio at 20 µM was above 22. For the same compound, the concentration for half-maximal inhibition (IC50) worked out at 0.11 nM with Plasmodium falciparum [3] and 0.15 nM in the series on Plasmodium falciparum [4].

With `COc1ccc(C[C@H](N)C(=O)N[C@H]2[C@@H](O)[C@H](n3cnc4c(N(C)C)ncnc43)O[C@@H]2CO)cc1` [PUROMYCIN], the selectivity ratio in series [5] worked out at 15.9. The compound also registered a 50% inhibitory concentration (IC50) with Plasmodium falciparum [3] of 23 nM.

On to `C[C@H]1[C@H](OC(=O)CCC(=O)O)O[C@@H]2O[C@@]3(C)CC[C@H]4[C@H](C)CC[C@@H]1[C@@]24OO3` [ARTESUNATE], for which the inhibition at 72 h, 20 µM in series [1] is 75%. The selectivity ratio at 20 µM in [2] is above 22. Further, the midpoint of inhibition in the series on Plasmodium falciparum [3], the IC50, lay at 0.48 nM.

`O=C(OCc1cc(O)ccc1O)c1ccccc1`: the inhibition of growth at 40 µM in the series with Plasmodium falciparum [6] came out at 67%. This compound also gave a concentration for half-maximal inhibition (IC50) in the series on MDA-MB-231 of 90 nM.

On to `O=Cc1cccc(O)c1` [3-HYDROXYBENZALDEHYDE], for which the inhibition entry with Krebs2 was “inactive”. Also, in the series on Plasmodium falciparum [6], the inhibition of growth at 40 µM stood at 25%. The compound also came in with an IC50 in the series on MDA-MB-231 of 8200 nM.

In the case of `CC(=O)O[C@@H]1C=C[C@H](O)[C@@H](OC(C)=O)/C1=C/OC(=O)c1ccccc1`, the inhibition entry in the series with Krebs2 was “inactive”. The 50% inhibitory concentration (IC50) in the series on HEK293 came out at 2400 nM; in the series on MDA-MB-231, 290 nM; with Plasmodium falciparum [3], 620 nM; in the series with Plasmodium falciparum [4], 3400 nM. In addition, in [5], the selectivity ratio worked out at 4. Also, the inhibition of growth at 20 µM in the series on Plasmodium falciparum [7] was at least 90%.

`CC(=O)OC(OC(=O)c1ccccc1)C1=CC=C[C@H](O)[C@H]1OC(C)=O` (stereo partly drawn): the half-inhibitory concentration (IC50) amounted to 3600 nM in the series with HEK293, 290 nM in the series on MDA-MB-231, 1200 nM in the series with Plasmodium falciparum [3] and 2200 nM in the series on Plasmodium falciparum [4]. In series [5], the selectivity ratio stood at 3. Further, the inhibition of growth at 20 µM in the series on Plasmodium falciparum [7] was at least 90%.

As to `O=C1C=C/C(=C/[C@@H](O)COC(=O)c2ccccc2)O1`, in the series with Plasmodium falciparum [6], the inhibition of growth at 40 µM stood at 92%. This compound also displayed a concentration for half-maximal inhibition (IC50) in the series on MDA-MB-231 of 240 nM.

As to `CC(=O)O[C@H](OC(=O)c1ccccc1)[C@@]12C=C[C@@H](c3ccc(C=O)cc31)[C@H](O)[C@H]2OC(C)=O`, the inhibition of growth at 40 µM in the series on Plasmodium falciparum [6] turned out to be 98%.

On to `CC(=O)O[C@H]1C=C[C@H](Cl)[C@@](O)(COC(=O)c2ccccc2)[C@@H]1O`, for which the inhibition entry in the series on Krebs2 is “inactive”. Also, in the series with Plasmodium falciparum [6], the inhibition of growth at 40 µM worked out at 72%. Besides, the IC50 in the series with MDA-MB-231 turned out to be 120 nM.

For the compound `CC(=O)O[C@H]1C=C[C@H](O)[C@@](O)(COC(=O)c2ccccc2)[C@@H]1OC(C)=O`, the inhibition result in the series with Krebs2 was “inactive”. Besides, in the series on Plasmodium falciparum [6], the inhibition of growth at 40 µM turned out to be 54%. Half-maximal inhibition in the series with MDA-MB-231 (IC50) was put at 2700 nM.

`CCc1nc(N)nc(N)c1-c1ccc(Cl)cc1` [PYRIMETHAMINE] displayed an IC50 in the series on HEK293 of 4200 nM.

`CC(=O)O[C@@H]1C=C[C@@H](OC(=O)c2ccccc2)[C@@](O)(COC(=O)c2ccccc2)[C@H]1OC(C)=O`: in the series with Krebs2, the inhibition result was “inactive”. Further, in the series with Plasmodium falciparum [6], the inhibition of growth at 40 µM turned out to be 99%. For the same compound, the IC50 in the series with MDA-MB-231 is 2100 nM.

`CC(=O)O[C@H](/C=C1/C=CC(=O)O1)COC(=O)c1ccccc1`: the inhibition entry in the series with Krebs2 was “inactive”. The inhibition of growth at 20 µM with Plasmodium falciparum [7] is at least 90%. Besides, the IC50 with Plasmodium falciparum [3] was found to be 6670 nM. Moreover, in the series on Plasmodium falciparum [8], the inhibition of growth at 40 µM was 100%. In series [9], the inhibition at 72 h, 40 µM was 100%.

As to `CC(=O)O[C@@H]1C=C[C@H](O)[C@@H](O)/C1=C/OC(=O)c1ccccc1`, the inhibition result in the series with Krebs2 is “inactive”. Moreover, the IC50 in the series with HEK293 was determined as 2700 nM; in the series with MDA-MB-231 it was 30 nM; in the series on Plasmodium falciparum [3], 200 nM; in the series with Plasmodium falciparum [4] it was 480 nM. Moreover, the selectivity ratio in series [5] came to 14. Moreover, in the series with Plasmodium falciparum [7], the inhibition of growth at 20 µM was at least 90%.

The compound `COc1ccc2nc3cc(Cl)ccc3c(Nc3cc(CN4CCCC4)c(O)c(CN4CCCC4)c3)c2n1` [PYRONARIDINE] had a half-maximal inhibitory concentration (IC50) in the series with HEK293 of 1800 nM. Further, the selectivity ratio in series [5] was found to be 494.

Regarding `CC(=O)O[C@H]1C=C[C@H](Cl)[C@](O)(COC(=O)c2ccccc2)[C@@H]1O`, in the series with Krebs2, the inhibition result is “inactive”. The inhibition of growth at 40 µM in the series on Plasmodium falciparum [6] worked out at 95%. In the series with MDA-MB-231, this compound yielded an IC50 of 450 nM.
